Assay results reported in ChEMBL document CHEMBL1126896, “Preparation and anti-HIV activity of O-acylated heparin and dermatan sulfate derivatives with low anticoagulant effect” (J Med Chem, 1993).

Tests used:
[1] = In vitro anticoagulant activity determined by clotting test of activated partial thromboplastin time (APTT) on a pool of human plasma; assay type: functional
Outline: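 Activated partial thromboplastin time clotting test on pooled human plasma, run on an automatic coagulometer. Activities were calculated according to the European Pharmacopoeia.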

[2] = system: MT4; experiment: Effective concentration to achieve 50% protection of MT-4 cells against the cytopathic effect of HIV-2; assay type: functional, cell-based
[3] = system: MT4; experiment: Selectivity index for CC50 (cytotoxic concentration based on the reduction of the viability of mock-infected MT-4 cells) to that of EC50 against HIV-1; assay type: functional
Outline: (§1)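 MT-4 cells at 3 × 10^5 cells/mL were infected with HIV-1 IIIB or HIV-2 ROD at 100 CCID50/mL, or mock-infected, alongside serial compound dilutions. Viability was read by MTT after 5 days at 37 °C. CC50 comes from mock-infected cells and EC50 from protection against cytopathicity. Index = CC50/EC50.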

[4] = system: HuT78; experiment: Giant-cell formation between persistently HIV-1 infected HUT-78 cells and uninfected MOLT-4 cells; assay type: functional, cell-based
Outline: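 MOLT-4 cells were co-cultured with an equal number of HUT-78 cells persistently infected with HIV-1 IIIB or HIV-2 ROD, with varying compound concentrations. Syncytia were counted by flow cytofluorography after 24 h. EC50 is the concentration giving 50% protection against giant-cell formation.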

[5] = system: MT4; experiment: Effective concentration to achieve 50% protection of MT-4 cells against the cytopathic effect of HIV-1; assay type: functional, cell-based
[6] = system: MT4; experiment: Selectivity index for CC50 (cytotoxic concentration based on reduction of viability of mock-infected MT-4 cells) to that of EC50 against HIV-2; assay type: functional; outline: as §1
[7] = Homo sapiens, MT4, read-out: EC50
[8] = Homo sapiens, HuT78, read-out: EC50

SMILES | APTT [1] [IU mg-1] | EC50 [2, 7] [µg/mL] | Selectivity index [3] | EC50 [4, 8] [µg/mL] | EC50 [5, 7] [µg/mL] | Selectivity index [6] | EC50 ([2]; mt4) [µg/mL] | EC50 ([4]; hut78) [µg/mL] | EC50 ([5]; mt4) [µg/mL]
CCCCCC(=O)O[C@@H]1[C@@H](OC(C)=O)[C@H](O[C@H]2[C@H](OS(=O)(=O)[O-])[C@@H](NS(=O)(=O)[O-])[C@@H](O[C@H]3[C@H](OC(=O)CCCCC)[C@@H](OS(=O)(=O)[O-])[C@H](O[C@H]4[C@H](OC(=O)CCCCC)[C@@H](CO)O[C@@H]4COS(=O)(=O)[O-])O[C@H]3C(=O)[O-])O[C@@H]2COS(=O)(=O)[O-])O[C@H](C(=O)[O-])[C@H]1O[C@H]1O[C@H](COS(=O)(=O)[O-])[C@@H](O[C@@H]2O[C@@H](C(=O)[O-])[C@@H](O)[C@H](OC(=O)CCCCC)[C@H]2OC(C)=O)[C@H](OC(=O)CCCCC)[C@H]1NC(C)=O.[Na+].[Na+].[Na+].[Na+].[Na+].[Na+].[Na+].[Na+].[Na+] | 4 | 5.4 | <1 | 8.9 | > 100 | 9 | – | – | –
CCCC(=O)OC/C(=C\C(=O)[O-])O[C@H]1O[C@H](COS(=O)(=O)[O-])[C@@H](O[C@@H]2O[C@@H](C(=O)[O-])[C@@H](O[C@H]3O[C@H](COS(=O)(=O)[O-])[C@@H](O[C@@H]4O[C@@H](C(=O)[O-])[C@@H](O[C@H]5O[C@H](CS(=O)(=O)[O-])[C@@H](O)[C@H](OC(=O)CCC)[C@H]5NS(=O)(=O)[O-])[C@H](OC(=O)CCC)[C@H]4OS(=O)(=O)[O-])[C@H](OC(=O)CCC)[C@H]3NS(=O)(=O)[O-])[C@H](OC(=O)CCC)[C@H]2OS(=O)(=O)[O-])[C@H](OC(=O)CCC)[C@H]1NS(=O)(=O)[O-].[Na+].[Na+].[Na+].[Na+].[Na+].[Na+].[Na+].[Na+].[Na+].[Na+].[Na+] (stereo in doubt; 3e) | 11 | – | 1357 | – | – | 1261 | 0.28 | 1.5 | 0.26
O=C([O-])/C=C(\COC(=O)CCC(=O)[O-])OC1OC(COS(=O)(=O)[O-])C(OC2OC(C(=O)[O-])C(OC3OC(COS(=O)(=O)[O-])C(OC4OC(C(=O)[O-])C(OC5OC(COS(=O)(=O)[O-])C(O)C(OC(=O)CCC(=O)[O-])C5NS(=O)(=O)[O-])C(OC(=O)CCC(=O)[O-])C4OS(=O)(=O)[O-])C(OC(=O)CCC(=O)[O-])C3NS(=O)(=O)[O-])C(OC(=O)CCC(=O)[O-])C2OS(=O)(=O)[O-])C(OC(=O)CCC(=O)[O-])C1NS(=O)(=O)[O-].[Na+].[Na+].[Na+].[Na+].[Na+].[Na+].[Na+].[Na+].[Na+].[Na+].[Na+].[Na+].[Na+].[Na+].[Na+].[Na+].[Na+] (stereo not given) | 3.1 | 5 | >2500 | > 100 | 0.2 | >100 | – | – | –
CCCC(=O)OC/C(=C\C(=O)[O-])O[C@H]1O[C@H](COS(=O)(=O)[O-])[C@@H](O[C@@H]2O[C@@H](C(=O)[O-])[C@@H](O[C@H]3O[C@H](COS(=O)(=O)[O-])[C@@H](O[C@@H]4O[C@@H](C(=O)[O-])[C@@H](O[C@H]5O[C@H](CS(=O)(=O)[O-])[C@@H](O)[C@H](OC(=O)CCC)[C@H]5NS(=O)(=O)[O-])[C@H](OC(=O)CCC)[C@H]4OS(=O)(=O)[O-])[C@H](OC(=O)CCC)[C@H]3NS(=O)(=O)[O-])[C@H](OC(=O)CCC)[C@H]2OS(=O)(=O)[O-])[C@H](OC(=O)CCC)[C@H]1NS(=O)(=O)[O-].[Na+].[Na+].[Na+].[Na+].[Na+].[Na+].[Na+].[Na+].[Na+].[Na+].[Na+] (stereo in doubt; 3d) | 9 | – | 1480 | – | – | 914 | 0.36 | 10.3 | 0.21
CCCCOC(=O)/C=C(\COC(=O)CCC)OC1OC(COS(=O)(=O)[O-])C(OC2OC(C(=O)OCCCC)C(OC3OC(COS(=O)(=O)[O-])C(OC4OC(C(=O)OCCCC)C(OC5OC(COS(=O)(=O)[O-])C(O)C(OC(=O)CCC)C5NC(C)=O)C(OC(=O)CCC)C4OS(=O)(=O)[O-])C(OC(=O)CCC)C3NC(C)=O)C(OC(=O)CCC)C2OS(=O)(=O)[O-])C(OC(=O)CCC)C1NC(C)=O.[Na+].[Na+].[Na+].[Na+].[Na+] (stereo not given) | 1.3 | 2.6 | >217 | 15 | 2.3 | >192 | – | 15 | –
CCCC(=O)OC/C(=C\C(=O)[O-])O[C@H]1O[C@H](COS(=O)(=O)[O-])[C@@H](O[C@@H]2O[C@@H](C(=O)[O-])[C@@H](O[C@H]3O[C@H](COS(=O)(=O)[O-])[C@@H](O[C@@H]4O[C@@H](C(=O)[O-])[C@@H](O[C@H]5O[C@H](CS(=O)(=O)[O-])[C@@H](O)[C@H](OC(=O)CCC)[C@H]5NS(=O)(=O)[O-])[C@H](OC(=O)CCC)[C@H]4OS(=O)(=O)[O-])[C@H](OC(=O)CCC)[C@H]3NS(=O)(=O)[O-])[C@H](OC(=O)CCC)[C@H]2OS(=O)(=O)[O-])[C@H](OC(=O)CCC)[C@H]1NS(=O)(=O)[O-].[Na+].[Na+].[Na+].[Na+].[Na+].[Na+].[Na+].[Na+].[Na+].[Na+].[Na+] (stereo in doubt; 4i) | 16.8 | – | >1852 | – | – | >2941 | 0.16 | 2.1 | 0.27
CCCCCC(=O)OCC1OC(OC2C(C(=O)[O-])OC(OC3C(NC(C)=O)C(OC4C(C(=O)[O-])OC(C)C(OC(=O)CCCCC)C4O)OC(COC(=O)CCCCC)C3OS(=O)(=O)[O-])C(OC(=O)CCCCC)C2OC(=O)CCCCC)C(NC(C)=O)C(OC)C1OS(=O)(=O)[O-].[Na+].[Na+].[Na+].[Na+] (stereo not given) | 3.4 | 5.4 | 4 | 41 | 19.4 | 17.5 | – | – | –
CCCC(=O)OC/C(=C\C(=O)[O-])O[C@H]1O[C@H](COS(=O)(=O)[O-])[C@@H](O[C@@H]2O[C@@H](C(=O)[O-])[C@@H](O[C@H]3O[C@H](COS(=O)(=O)[O-])[C@@H](O[C@@H]4O[C@@H](C(=O)[O-])[C@@H](O[C@H]5O[C@H](CS(=O)(=O)[O-])[C@@H](O)[C@H](OC(=O)CCC)[C@H]5NS(=O)(=O)[O-])[C@H](OC(=O)CCC)[C@H]4OS(=O)(=O)[O-])[C@H](OC(=O)CCC)[C@H]3NS(=O)(=O)[O-])[C@H](OC(=O)CCC)[C@H]2OS(=O)(=O)[O-])[C@H](OC(=O)CCC)[C@H]1NS(=O)(=O)[O-].[Na+].[Na+].[Na+].[Na+].[Na+].[Na+].[Na+].[Na+].[Na+].[Na+].[Na+] (stereo in doubt; 4h) | 9.7 | – | >1786 | – | – | >2174 | 0.23 | 7.5 | 0.28
CCCC(=O)OC/C(=C\C(=O)[O-])O[C@H]1O[C@H](COS(=O)(=O)[O-])[C@@H](O[C@@H]2O[C@@H](C(=O)[O-])[C@@H](O[C@H]3O[C@H](COS(=O)(=O)[O-])[C@@H](O[C@@H]4O[C@@H](C(=O)[O-])[C@@H](O[C@H]5O[C@H](CS(=O)(=O)[O-])[C@@H](O)[C@H](OC(=O)CCC)[C@H]5NS(=O)(=O)[O-])[C@H](OC(=O)CCC)[C@H]4OS(=O)(=O)[O-])[C@H](OC(=O)CCC)[C@H]3NS(=O)(=O)[O-])[C@H](OC(=O)CCC)[C@H]2OS(=O)(=O)[O-])[C@H](OC(=O)CCC)[C@H]1NS(=O)(=O)[O-].[Na+].[Na+].[Na+].[Na+].[Na+].[Na+].[Na+].[Na+].[Na+].[Na+].[Na+] (stereo in doubt; 4e) | 4.5 | – | >526 | – | – | >7142 | 0.07 | 43.7 | 0.95
